Measurements as given in ChEMBL document CHEMBL1128446, “Pyrazinoic acid esters with broad spectrum in vitro antimycobacterial activity” (1995).
Values after ≈ are worked out from the molar mass of the structure shown.

Legend:
Assay type in all cases: functional
Mycobacterium avium [1] = assay: Minimum Inhibitory Concentration in clinical isolates against Mycobacterium avium complex 101
Outline: (§1)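 Broth macrodilution in tubes of modified Middlebrook 7H10 broth (agar and malachite green omitted) with 10% OADC and 0.05% Tween 80 at pH 5.8. Cultures were grown 3 days at 37 °C on a rotary shaker, then diluted with 7H10 broth to 1 Klett unit/mL. Stocks were made in water or DMSO and filter-sterilised; 2-fold serial dilutions were tested. Tubes shaken 7–10 days at 37 °C, with a drug-free control. MIC = lowest concentration (μg/mL) with no visible turbidity.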

[2] = system: Mycobacterium tuberculosis; assay: Minimum Inhibitory Concentration against Mycobacterium tuberculosis ATCC 27294; conditions: Mycobacterium tuberculosis, ATCC 27294; read-out: MIC; outline: as §1
[3] = system: Mycobacterium tuberculosis; assay: Minimum Inhibitory Concentration against Mycobacterium tuberculosis ATCC 35801; outline: as §1
Mycobacterium kansasii = assay: Minimum Inhibitory Concentration against clinical isolates of Mycobacterium kansasii S
Outline: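 Grown 3 days at 37 °C on a rotary shaker in modified Middlebrook 7H10 broth (agar and malachite green omitted) with 10% OADC and 0.05% Tween 80. Diluted to 1 Klett unit/mL. Tubes held serial 2-fold dilutions in 7H10 broth at pH 5.8, from stocks in water or DMSO, and were shaken at 37 °C for 7–10 days with a drug-free control. MIC was the lowest concentration with no visible turbidity.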

Mycobacterium avium [4] = assay: Minimum Inhibitory Concentration against clinical isolates of Mycobacterium avium complex ATCC 49601; outline: as §1

SMILES | MIC (Mycobacterium avium [1]) | MIC [2] | MIC [3] | MIC (Mycobacterium kansasii) | MIC (Mycobacterium avium [4])
CCCCCCC(C)OC(=O)c1cnc(F)cn1 (stereo not drawn) | 32 µg/mL (≈ 126 µM) | 2 µg/mL (≈ 7.86 µM) | 4 µg/mL (≈ 15.7 µM) | < 0.03 µg/mL | 64 µg/mL (≈ 252 µM)
CCCCCCOC(=O)c1cnc(F)cn1 | 64 µg/mL (≈ 283 µM) |  | 4 µg/mL (≈ 17.7 µM) | 8 µg/mL (≈ 35.4 µM) | 64 µg/mL (≈ 283 µM)
CCCCCCCC(C)(CCCCC)OC(=O)c1cnc(Cl)cn1 (stereo not drawn) | > 64 µg/mL | 2 µg/mL (≈ 5.64 µM) | 4 µg/mL (≈ 11.3 µM) |  | > 64 µg/mL
CCCOC(=O)c1cnc(C)cn1 | > 64 µg/mL | 2 µg/mL (≈ 11.1 µM) | 4 µg/mL (≈ 22.2 µM) | 8 µg/mL (≈ 44.4 µM) | > 64 µg/mL
CCCCCCCOC(=O)c1cnc(C)cn1 | 32 µg/mL (≈ 135 µM) | 0.5 µg/mL (≈ 2.12 µM) | 0.25 µg/mL (≈ 1.06 µM) | 4 µg/mL (≈ 16.9 µM) | 32 µg/mL (≈ 135 µM)
CCCCOC(=O)c1cnc(Cl)cn1 | 64 µg/mL (≈ 298 µM) | 0.25 µg/mL (≈ 1.16 µM) | 0.5 µg/mL (≈ 2.33 µM) | < 1 µg/mL | 128 µg/mL (≈ 596 µM)
CCCCCCCCCCOC(=O)c1cnccn1 | 32 µg/mL (≈ 121 µM) | 0.5 µg/mL (≈ 1.89 µM) | 0.25 µg/mL (≈ 0.946 µM) | 0.25 µg/mL (≈ 0.946 µM) | 8 µg/mL (≈ 30.3 µM)
CCCCCCCCCCOC(=O)c1cnc(F)cn1 | 32 µg/mL (≈ 113 µM) | 2 µg/mL (≈ 7.08 µM) | 4 µg/mL (≈ 14.2 µM) | 1 µg/mL (≈ 3.54 µM) | 32 µg/mL (≈ 113 µM)
COC(=O)c1cnccn1 |  | < 8 µg/mL | 16 µg/mL (≈ 116 µM) | > 64 µg/mL | > 256 µg/mL
CC(C)COC(=O)c1cnc(Cl)cn1 | 64 µg/mL (≈ 298 µM) | 2 µg/mL (≈ 9.32 µM) | 0.25 µg/mL (≈ 1.16 µM) | < 1 µg/mL | 64 µg/mL (≈ 298 µM)
CCCCCCCCC(C)(C)OC(=O)c1cnc(Cl)cn1 | 64 µg/mL (≈ 205 µM) | 0.125 µg/mL (≈ 0.4 µM) | 1 µg/mL (≈ 3.2 µM) | 1 µg/mL (≈ 3.2 µM) | 64 µg/mL (≈ 205 µM)
CCCCCCC(C)(C)OC(=O)c1cnc(Cl)cn1 | 64 µg/mL (≈ 225 µM) | 0.25 µg/mL (≈ 0.878 µM) | 4 µg/mL (≈ 14 µM) | 1 µg/mL (≈ 3.51 µM) | 64 µg/mL (≈ 225 µM)
CCCCCCC(C)(CCCCCC)OC(=O)c1cnc(Cl)cn1 | > 64 µg/mL | 0.25 µg/mL (≈ 0.704 µM) | 0.5 µg/mL (≈ 1.41 µM) | 2 µg/mL (≈ 5.64 µM) | 16 µg/mL (≈ 45.1 µM)
CCCCCCCCC(C)OC(=O)c1cnc(Cl)cn1 (stereo not drawn) | 32 µg/mL (≈ 107 µM) | 0.06 µg/mL (≈ 0.201 µM) | 0.5 µg/mL (≈ 1.67 µM) | < 0.12 µg/mL | 32 µg/mL (≈ 107 µM)
CCCCCCCCCC(C)(C)OC(=O)c1cnc(Cl)cn1 | 256 µg/mL (≈ 783 µM) | 8 µg/mL (≈ 24.5 µM) | 1 µg/mL (≈ 3.06 µM) | 0.5 µg/mL (≈ 1.53 µM) | 256 µg/mL (≈ 783 µM)
CCCCCC(C)(CCCCC)OC(=O)c1cnc(Cl)cn1 | 64 µg/mL (≈ 196 µM) | 8 µg/mL (≈ 24.5 µM) | 8 µg/mL (≈ 24.5 µM) | 8 µg/mL (≈ 24.5 µM) | 64 µg/mL (≈ 196 µM)
COC(=O)c1cnc(C)cn1 | > 256 µg/mL | 16 µg/mL (≈ 105 µM) | 8 µg/mL (≈ 52.6 µM) | 32 µg/mL (≈ 210 µM) | > 256 µg/mL
CCCCCCC(C)(CCCC)OC(=O)c1cnc(Cl)cn1 (stereo not drawn) | > 256 µg/mL | 4 µg/mL (≈ 12.2 µM) | 8 µg/mL (≈ 24.5 µM) | 4 µg/mL (≈ 12.2 µM) | 
CCCCCCCCC(CC)OC(=O)c1cnc(Cl)cn1 (stereo not drawn) | 64 µg/mL (≈ 205 µM) | 0.5 µg/mL (≈ 1.6 µM) | 0.25 µg/mL (≈ 0.799 µM) | < 0.03 µg/mL | 32 µg/mL (≈ 102 µM)
O=C(OCc1ccccc1)c1cnccn1 | 64 µg/mL (≈ 299 µM) | < 1 µg/mL | 1 µg/mL (≈ 4.67 µM) | 1 µg/mL (≈ 4.67 µM) | 64 µg/mL (≈ 299 µM)
CCCCCC(C)(CCCC)OC(=O)c1cnc(Cl)cn1 (stereo not drawn) | 256 µg/mL (≈ 818 µM) | 4 µg/mL (≈ 12.8 µM) | 8 µg/mL (≈ 25.6 µM) | 16 µg/mL (≈ 51.1 µM) | 256 µg/mL (≈ 818 µM)
CCCCCCCCCCCOC(=O)c1cnc(Cl)cn1 | 16 µg/mL (≈ 51.1 µM) | 0.25 µg/mL (≈ 0.799 µM) | 0.5 µg/mL (≈ 1.6 µM) | 0.06 µg/mL (≈ 0.192 µM) | 8 µg/mL (≈ 25.6 µM)
CCCCCCCCCCOC(=O)c1cnc(Cl)cn1 | 32 µg/mL (≈ 107 µM) | 0.5 µg/mL (≈ 1.67 µM) | 0.25 µg/mL (≈ 0.837 µM) | 0.5 µg/mL (≈ 1.67 µM) | 16 µg/mL (≈ 53.5 µM)
CCCCCCCCCOC(=O)c1cnc(Cl)cn1 | 32 µg/mL (≈ 112 µM) | < 0.03 µg/mL | 1 µg/mL (≈ 3.51 µM) | 0.125 µg/mL (≈ 0.439 µM) | 16 µg/mL (≈ 56.2 µM)
CCCCCCC(C)(CCCCC)OC(=O)c1cnc(Cl)cn1 (stereo not drawn) | > 64 µg/mL | 2 µg/mL (≈ 5.87 µM) | 8 µg/mL (≈ 23.5 µM) | 8 µg/mL (≈ 23.5 µM) | > 64 µg/mL
COC(=O)c1cnc(F)cn1 | 64 µg/mL (≈ 410 µM) | 4 µg/mL (≈ 25.6 µM) | 8 µg/mL (≈ 51.2 µM) | 8 µg/mL (≈ 51.2 µM) | 64 µg/mL (≈ 410 µM)
CCCCCC(CC)OC(=O)c1cnc(Cl)cn1 (stereo not drawn) | > 256 µg/mL | 0.25 µg/mL (≈ 0.923 µM) | 1 µg/mL (≈ 3.69 µM) | 0.125 µg/mL (≈ 0.462 µM) | 256 µg/mL (≈ 945 µM)
CC(C)(OC(=O)c1cnc(Cl)cn1)c1ccccc1 |  | 16 µg/mL (≈ 57.8 µM) | 16 µg/mL (≈ 57.8 µM) | 16 µg/mL (≈ 57.8 µM) | 
CCCCCCCC(OC(=O)c1cnc(Cl)cn1)C(C)(C)C (stereo not drawn) | > 256 µg/mL | 0.5 µg/mL (≈ 1.53 µM) | 2 µg/mL (≈ 6.12 µM) | 0.25 µg/mL (≈ 0.765 µM) | 
